Results published in ChEMBL document CHEMBL1128723, “Orally bioavailable benzisothiazolone inhibitors of human leukocyte elastase” (J Med Chem, 1995).

How the values were obtained:
[1] = Compound was tested for in vivo bioavailability in dog; assay type: ADME, organism-based, Canis lupus familiaris; settings: read-out: Bioavailabiility
Method in brief: (§1)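 Fasted rats, beagle dogs or cynomolgus monkeys were dosed orally at 20 mg/kg (one compound at 10 mg/kg) or iv at 5 mg/kg. Vehicles were mainly 0.05% lactic acid in water (oral) or 5% dextrose/0.05% lactic acid (iv). Blood was drawn at intervals, extracted with toluene/hexane (9:1) containing internal standard, and parent quantified by reverse-phase HPLC.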

[2] = Compound was tested for in vivo bioavailability in hamsters; assay type: ADME, organism-based; settings: cricetinae, read-out: Bioavailabiility
[3] = Compound was tested for in vivo bioavailability in monkey; assay type: ADME, organism-based; settings: simiiformes, read-out: Bioavailabiility; method in brief: as §1
[4] = Compound was tested for in vivo bioavailability in rat; assay type: ADME, organism-based; settings: read-out: Bioavailabiility; method in brief: as §1
[5] = Oral bioavailability in Beagle dogs at oral dose of 20 mg/kg and an intravenous dose of 5 mg/kg was administered; assay type: ADME, organism-based, Canis lupus familiaris; settings: dog, in vivo, read-out: BA; method in brief: as §1
[6] = Maximum plasma concentration in Beagle dogs at oral dose of 20 mg/kg and an intravenous dose of 5 mg/kg was administered; assay type: ADME, organism-based, Canis lupus familiaris; settings: dog; method in brief: as §1
[7] = Compound was tested for half life time period in hamster blood; assay type: ADME, organism-based; settings: cricetinae
Method in brief: (§2)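 Fresh heparinized blood from rats, hamsters, beagle dogs and cynomolgus monkeys was used within 4 h of collection. Compound was added from DMSO to a starting concentration of 100 μM and incubated at 37 °C with sampling at intervals. Samples were quenched with acetonitrile/TFA and the supernatant assayed by reverse-phase HPLC for loss of parent, giving the half-life. Control incubations were run with each assay.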

[8] = Compound was tested for half life time period in hamster jejunum; assay type: ADME, organism-based; settings: cricetinae
Method in brief: (§3)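 Jejunum (fresh-frozen animal tissue or unused human transplant tissue) was homogenized in pH 7.2 modified Ringer's buffer, spun at 9000g, and the supernatant kept. Compound was added from DMSO at 100 μM starting concentration and incubated at 37 °C, sampled at intervals. Samples were acetonitrile-quenched and parent measured by RP-HPLC to give the half-life.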

[9] = Compound was tested for half life time period in hamster liver S9; assay type: ADME, S9 fraction; settings: cricetinae
Method in brief: (§4)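 Liver S9 was prepared by homogenizing in 50 mM Na/K phosphate/KCl buffer and spinning at 9000g for 20 min. S9 was used at 8 mg/mL protein with an NADPH-generating system and preincubated 5 min at 37 °C. Compound was added from DMSO at 100 μM starting concentration and incubated at 37 °C. Parent disappearance was followed by RP-HPLC over time to give the half-life.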

[10] = Compound was tested for plasma concentration in Beagle dogs at oral dose of 20 mg/kg and an intravenous dose of 5 mg/kg was administered; assay type: ADME, organism-based, Canis lupus familiaris; settings: dog; method in brief: as §1
[11] = Compound was tested for the half life time period in dog blood; assay type: ADME, organism-based, Canis lupus familiaris; method in brief: as §2
[12] = Human tissue stability for the compound was determined by its half life time period in human blood; assay type: ADME, organism-based
[13] = Human tissue stability for the compound was determined by its half life time period in human jejunum; assay type: ADME, organism-based; method in brief: as §3
[14] = Compound was tested for the half life time period in dog jejunum; assay type: ADME, organism-based, Canis lupus familiaris; method in brief: as §3
[15] = Compound was tested for the half life time period in dog liver S9; assay type: ADME, Canis lupus familiaris, S9 fraction; method in brief: as §4
[16] = Compound was tested for the half life time period in monkey blood; assay type: ADME, tissue-based; settings: simiiformes; method in brief: as §2
[17] = Compound was tested for the half life time period in monkey jejunum; assay type: ADME, tissue-based; settings: simiiformes; method in brief: as §3
[18] = Compound was tested for the half life time period in rat jejunum; assay type: ADME, organism-based; method in brief: as §3
[19] = Compound was tested for the half life time period in rat liver S9; assay type: ADME, S9 fraction; method in brief: as §4
[20] = Human tissue stability for the compound was determined by its half life time period in human liver; assay type: ADME, organism-based; method in brief: as §4
[21] = target: T1, Neutrophil elastase (Homo sapiens, UniProt P08246); assay: Potency of inhibition against human leukocyte elastase (HLE) expressed as an apparent binding constant
T1 sequence (P08246 whole entry): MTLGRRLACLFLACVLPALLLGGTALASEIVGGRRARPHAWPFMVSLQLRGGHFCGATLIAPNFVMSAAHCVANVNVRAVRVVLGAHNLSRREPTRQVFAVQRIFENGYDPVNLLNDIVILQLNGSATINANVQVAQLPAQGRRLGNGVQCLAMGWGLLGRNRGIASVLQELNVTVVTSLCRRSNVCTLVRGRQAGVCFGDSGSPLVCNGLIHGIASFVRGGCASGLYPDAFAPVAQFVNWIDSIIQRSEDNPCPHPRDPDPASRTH

[22] = system: Cricetinae gen. sp.; assay: Compound was tested for effective dose required for the inhibition of human leukocyte elastase in the HLE-induced hamster hemorrhage model; assay type: functional, Cricetulus griseus
[23] = Compound was tested for the half life time period in monkey liver S9; assay type: ADME, subcellular, S9 fraction; settings: simiiformes; method in brief: as §4
[24] = Compound was tested for the half life time period in rat blood; assay type: ADME, organism-based; method in brief: as §2
[25] = system: Cricetinae gen. sp.; assay: Inhibitory activity was determined against HLE-induced hamster hemorrhage model by intravenous administration at a dose of 1 mg/kg; assay type: functional, Cricetulus griseus
[26] = system: Cricetinae gen. sp.; assay: Effective dose required for the inhibition of human leukocyte elastase in the HLE-induced hamster hemorrhage model.; assay type: functional, Cricetulus griseus

Row | SMILES | bioavailability [5] | Cmax [6] | half-life [10] | half-life [12] | half-life [13] | half-life [20] | Ki [21] | further results
1 | COc1cc(C(C)C)c2c(c1)S(=O)(=O)N(COC(=O)c1c(Cl)ccc(OCCN3CCOCC3)c1Cl)C2=O | 21% | 1200 ng/mL | 137 min | 36 min | 170 min | 37.3 min | 13 pM | bioavailability [1]: 21%; bioavailability [2]: < 3%; bioavailability [3]: < 1%; bioavailability [4]: 1%; half-life [7]: 259 min; half-life [8]: 1.3 min; half-life [9]: < 5 min; half-life [11]: 90 min; half-life [14]: 394 min; half-life [15]: 30.2 min; half-life [16]: 57.2 min; half-life [17]: 32.3 min; half-life [18]: 60.8 min; half-life [19]: 12.4 min; ED50 [22]: 3 mg/kg; half-life [23]: 2.9 min; half-life [24]: 6 min
2 | CC(C)c1cc(O)cc2c1C(=O)N(COC(=O)c1c(Cl)ccc(S(=O)(=O)N3CCN(C)CC3)c1Cl)S2(=O)=O | 8% | 220 ng/mL | 23 min | > 1200 min | 113 min | 40.2 min | 200 pM | 
3 | CC(C)c1cccc2c1C(=O)N(COC(=O)c1c(Cl)ccc(OCCN3CCOCC3)c1Cl)S2(=O)=O |  |  |  | 20 min | 13 min | 4.9 min | 8 pM | inhibition in vivo at 1 mg/kg [25]: 87%
4 | COc1cc(C(C)C)c2c(c1)S(=O)(=O)N(COC(=O)c1c(Cl)ccc(OCC(=O)O)c1Cl)C2=O |  |  |  | < 15 min |  |  | 11 pM | 
5 | COc1cc(C(C)C)c2c(c1)S(=O)(=O)N(COC(=O)c1c(Cl)ccc(S(=O)(=O)N(C)CCN(C)C)c1Cl)C2=O | 14% | 300 ng/mL | 74 min | 130 min | 80 min | 23.9 min | 13 pM | 
6 | COc1cc(C(C)C)c2c(c1)S(=O)(=O)N(COC(=O)c1c(Cl)ccc(S(=O)(=O)N3CCN(C)CC3)c1Cl)C2=O | 21% | 390 ng/mL | 78 min | 90 min | 99 min | 28.9 min | 11 pM | 
7 | COc1cc(C(C)C)c2c(c1)S(=O)(=O)N(COC(=O)c1c(Cl)ccc(OCCN3CCCC3)c1Cl)C2=O | 46% | 325 ng/mL | 432 min | 110 min | 218 min | 110 min | 14 pM | ED50 [26]: 1 mg/kg
8 | O=C1c2ccccc2S(=O)(=O)N1CSc1nnnn1-c1ccccc1 |  |  |  | < 5 min |  |  |  | 
